Laboratory results taken from ChEMBL document CHEMBL1152312, “Neopyrrolomycins with broad spectrum antibacterial activity” (2009).
In brackets after ≈: the same amount, converted by molar mass. Activity calls are given as the source filed them. The rule behind the calls is not given here.

Legend:
[1] = system: Streptococcus agalactiae; experiment: Antibacterial activity against Streptococcus agalactiae 2033 by microdilution method; type: functional
Outline: (§1)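 MIC values from CLSI broth microdilution. Strains came from the ATCC collection and from clinical isolates.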

[2] = system: Escherichia coli; experiment: Antibacterial activity against extended spectrum beta-lactamase-producing Escherichia coli 2269 by microdilution method; type: functional; outline: as §1
[3] = system: Staphylococcus aureus; experiment: Antibacterial activity against methicillin-resistant Staphylococcus aureus 1137 by microdilution method; type: functional; outline: as §1
[4] = system: Enterococcus faecium; experiment: Antibacterial activity against vancomycin-sensitive Enterococcus faecium 843 by microdilution method; type: functional; outline: as §1
[5] = system: Staphylococcus aureus; experiment: Antibacterial activity against Linezolid, methicillin-resistant Staphylococcus aureus 1725 by microdilution method; type: functional; outline: as §1
[6] = system: Klebsiella pneumoniae; experiment: Antibacterial activity against ampicillin beta-lactamase, multidrug-resistant Klebsiella pneumoniae 2262 by microdilution method; type: functional; outline: as §1
[7] = system: Staphylococcus aureus; experiment: Antibacterial activity against vancomycin-intermediate Staphylococcus aureus 2018 by microdilution method; type: functional; outline: as §1
[8] = system: Enterococcus faecium; experiment: Antibacterial activity against vancomycin-resistant Enterococcus faecium 1254 by microdilution method; type: functional; outline: as §1
[9] = system: Haemophilus influenzae; experiment: Antibacterial activity against ampicillin-resistant Haemophilus influenzae 1742 by microdilution method; type: functional; outline: as §1
[10] = system: Streptococcus pneumoniae; experiment: Antibacterial activity against Streptococcus pneumoniae 1195 ATCC 49619 by microdilution method; type: functional; outline: as §1
[11] = system: Haemophilus influenzae; experiment: Antibacterial activity against Haemophilus influenzae 1224 ATCC 49247 by microdilution method; type: functional; outline: as §1
[12] = system: Enterococcus faecalis; experiment: Antibacterial activity against vancomycin-resistant Enterococcus faecalis 846 by microdilution method; type: functional; outline: as §1
[13] = system: Streptococcus pneumoniae; experiment: Antibacterial activity against penicillin-resistant Streptococcus pneumoniae 940 by microdilution method; type: functional; outline: as §1
[14] = system: Streptococcus pneumoniae; experiment: Antibacterial activity against multidrug-resistant Streptococcus pneumoniae 933 by microdilution method; type: functional; outline: as §1
[15] = system: Moraxella catarrhalis; experiment: Antibacterial activity against Moraxella catarrhalis 557 by microdilution method; type: functional; outline: as §1
[16] = system: Staphylococcus aureus; experiment: Antibacterial activity against community-acquired Staphylococcus aureus 2144 by microdilution method; type: functional; outline: as §1
[17] = system: Escherichia coli; experiment: Antibacterial activity against Escherichia coli 102 ATCC 25922 by microdilution method; type: functional; outline: as §1
[18] = system: Streptococcus pneumoniae; experiment: Antibacterial activity against quinolone-resistant Streptococcus pneumoniae 379 by microdilution method; type: functional; outline: as §1
[19] = system: Staphylococcus epidermidis; experiment: Antibacterial activity against Staphylococcus epidermidis 495 by microdilution method; type: functional; outline: as §1
[20] = system: Staphylococcus aureus; experiment: Antibacterial activity against vancomycin-intermediate Staphylococcus aureus 2012 by microdilution method; type: functional; outline: as §1
[21] = system: Streptococcus pyogenes; experiment: Antibacterial activity against Streptococcus pyogenes 723 by microdilution method; type: functional; outline: as §1
[22] = system: Streptococcus pneumoniae; experiment: Antibacterial activity against penicillin-susceptible Streptococcus pneumoniae 866 by microdilution method; type: functional; outline: as §1
[23] = system: Staphylococcus epidermidis; experiment: Antibacterial activity against methicillin-resistant Staphylococcus epidermidis 1452 by microdilution method; type: functional; outline: as §1
[24] = system: Streptococcus pneumoniae; experiment: Antibacterial activity against quinolone-resistant Streptococcus pneumoniae 376 by microdilution method; type: functional; outline: as §1
[25] = system: Pseudomonas aeruginosa; experiment: Antibacterial activity against Pseudomonas aeruginosa 1473 by microdilution method; type: functional; outline: as §1
[26] = system: Klebsiella pneumoniae; experiment: Antibacterial activity against Klebsiella pneumoniae 2239 by microdilution method; type: functional; outline: as §1
[27] = system: Staphylococcus epidermidis; experiment: Antibacterial activity against methicillin-sensitive Staphylococcus epidermidis 1597 by microdilution method; type: functional; outline: as §1
[28] = system: Staphylococcus aureus; experiment: Antibacterial activity against methicillin-resistant Staphylococcus aureus 2170 by microdilution method; type: functional; outline: as §1
[29] = system: Haemophilus parainfluenzae; experiment: Antibacterial activity against Haemophilus parainfluenzae 2319 ATCC 7901 by microdilution method; type: functional; outline: as §1
[30] = system: Streptococcus pneumoniae; experiment: Antibacterial activity against penicillin-resistant Streptococcus pneumoniae 748 by microdilution method; type: functional; outline: as §1
[31] = system: Staphylococcus aureus; experiment: Antibacterial activity against Linezolid, methicillin-resistant Staphylococcus aureus 1651 by microdilution method; type: functional; outline: as §1
[32] = system: Serratia marcescens; experiment: Antibacterial activity against Serratia marcescens 1635 by microdilution method; type: functional; outline: as §1
[33] = system: Pseudomonas aeruginosa; experiment: Antibacterial activity against Pseudomonas aeruginosa 27853 by microdilution method; type: functional
Outline: (§2)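 MIC determined by CLSI broth microdilution; organisms were ATCC strains and clinical isolates.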

[34] = system: Staphylococcus aureus; experiment: Antibacterial activity against methicillin-sensitive Staphylococcus aureus 29213 by microdilution method; type: functional; outline: as §1
[35] = system: Escherichia coli; experiment: Antibacterial activity against Escherichia coli 25922 by microdilution method; type: functional; outline: as §2
[36] = system: Staphylococcus aureus; experiment: Antibacterial activity against methicillin-sensitive Staphylococcus aureus 100 ATCC 29213 by microdilution method; type: functional; outline: as §1
[37] = system: Streptococcus pneumoniae; experiment: Antibacterial activity against Streptococcus pneumoniae 49619 by microdilution method; type: functional; outline: as §2
[38] = system: Staphylococcus aureus; experiment: Antibacterial activity against methicillin-sensitive Staphylococcus aureus 6538 by microdilution method; type: functional; outline: as §1
[39] = system: Klebsiella pneumoniae; experiment: Antibacterial activity against Klebsiella pneumoniae 4352 by microdilution method; type: functional; outline: as §2
[40] = system: Escherichia coli; experiment: Antibacterial activity against Escherichia coli 1411 by microdilution method; type: functional; outline: as §2
[41] = system: Staphylococcus aureus; experiment: Antibacterial activity against methicillin-resistant Staphylococcus aureus 43300 by microdilution method; type: functional; outline: as §1
[42] = system: Enterococcus faecium; experiment: Antibacterial activity against vancomycin-resistant Enterococcus faecium 700221 by microdilution method; type: functional; outline: as §1
[43] = system: NHDF; experiment: Cytotoxicity against NHDF cells after 48 hrs by celltiter glow assay; type: functional; conditions: Homo sapiens
Outline: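 Fibroblasts kept at 37 °C, 5% CO2 in FGM-2 medium, passage ≤16. Seeded at 1.25 × 10^5 cells/mL 24 h before dosing. Compounds dissolved in DMSO, tested 0.6–128 µg/mL at 1% final DMSO for 48 h. Viability by CellTiter-Glo luminescence, expressed as percent of DMSO control.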

[44] = system: HepG2; experiment: Cytotoxicity against human HepG2 cells assessed as effect on cell viability at 8 ug/mL after 48 hrs by celltiter glow assay; type: functional, cell-based
Outline: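 HepG2 cells were kept in MEM with 10% heat-inactivated FBS, 0.10 mM nonessential amino acids and 1 mM sodium pyruvate at 37 °C and 5% CO2. Cells were seeded at 1.25 × 10^5 cells/mL 24 h before dosing. Compounds were dissolved in DMSO and tested at 0.6–128 µg/mL with 1% DMSO final for 48 h. Viability was read by CellTiter-Glo luminescence as a percentage of the DMSO control.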

For `O=C(O)c1cn(C2CC2)c2cc(N3CCNCC3)c(F)cc2c1=O` [CIPROFLOXACIN], the MIC90 [1] was 1 mg/L (≈ 3.02 µM), the MIC90 [2] was > 2 mg/L and the MIC90 [3] was > 2 mg/L. For the same molecule, the MIC90 [4] was > 2 mg/L, the MIC90 [5] was > 2 mg/L and the MIC90 [6] was > 2 mg/L. The MIC90 [7] was > 2 mg/L, the MIC90 [8] was > 2 mg/L and the MIC90 [9] was 0.008 mg/L (≈ 0.0241 µM). The MIC90 [10] was 1 mg/L (≈ 3.02 µM), the MIC90 [11] was 0.15 mg/L (≈ 0.453 µM) and the MIC90 [12] was > 2 mg/L. The MIC90 [13] was > 2 mg/L, the MIC90 [14] was 2 mg/L (≈ 6.04 µM) and the MIC90 [15] was 0.03 mg/L (≈ 0.0905 µM). The MIC90 [16] was > 2 mg/L, the MIC90 [17] was 0.008 mg/L (≈ 0.0241 µM) and the MIC90 [18] was > 2 mg/L. The MIC90 [19] was 0.5 mg/L (≈ 1.51 µM), the MIC90 [20] was > 2 mg/L and the MIC90 [21] was 0.5 mg/L (≈ 1.51 µM). The MIC90 [22] was > 2 mg/L, the MIC90 [23] was > 2 mg/L and the MIC90 [24] was > 2 mg/L. The MIC90 [25] was 1 mg/L (≈ 3.02 µM), the MIC90 [26] was 0.03 mg/L (≈ 0.0905 µM) and the MIC90 [27] was 0.25 mg/L (≈ 0.754 µM). For the same molecule, the MIC90 [28] was > 2 mg/L, the MIC90 [29] was 0.15 mg/L (≈ 0.453 µM) and the MIC90 [30] was 1 mg/L (≈ 3.02 µM). The MIC90 [31] was > 2 mg/L and the MIC90 [32] was 0.06 mg/L (≈ 0.181 µM).
In the case of `Oc1cc(Cl)c(Cl)c(Cl)c1-n1cc(Cl)c(Cl)c1Cl` [NEOPYRROLOMYCIN B], the MIC90 [1] is reported as 16 mg/L (≈ 43.7 µM), the MIC90 [33] is reported as 16 mg/L (≈ 43.7 µM) and the MIC90 [2] is reported as 8 mg/L (≈ 21.9 µM). The MIC90 [34] was 0.5 mg/L (≈ 1.37 µM), the MIC90 [3] was 0.12 mg/L (≈ 0.328 µM) and the MIC90 [4] was ≤ 0.06 mg/L. For the same molecule, the MIC90 [5] was ≤ 0.06 mg/L, the MIC90 [6] was 8 mg/L (≈ 21.9 µM) and the MIC90 [7] was ≤ 0.06 mg/L. For the same molecule, the MIC90 [8] was ≤ 0.06 mg/L, the MIC90 [9] was 0.5 mg/L (≈ 1.37 µM) and the MIC90 [10] was 2 mg/L (≈ 5.47 µM). For the same molecule, the MIC90 [11] was 0.25 mg/L (≈ 0.683 µM), the MIC90 [12] was ≤ 0.06 mg/L and the MIC90 [13] was 1 mg/L (≈ 2.73 µM). For the same molecule, the MIC90 [14] was 1 mg/L (≈ 2.73 µM), the MIC90 [15] was ≤ 0.06 mg/L and the MIC90 [16] was 0.12 mg/L (≈ 0.328 µM). For the same molecule, the MIC90 [17] was 8 mg/L (≈ 21.9 µM), the MIC90 [18] was 16 mg/L (≈ 43.7 µM) and the MIC90 [35] was 16 mg/L (≈ 43.7 µM). For the same molecule, the MIC90 [19] was ≤ 0.06 mg/L, the MIC90 [20] was ≤ 0.06 mg/L and the MIC90 [36] was 0.25 mg/L (≈ 0.683 µM). For the same molecule, the MIC90 [37] was 1 mg/L (≈ 2.73 µM), the MIC90 [21] was > 16 mg/L and the MIC90 [22] was 16 mg/L (≈ 43.7 µM). The MIC90 [23] was ≤ 0.06 mg/L, the MBC [38] was 2 mg/L (≈ 5.47 µM) and the MIC90 [38] was 0.25 mg/L (≈ 0.683 µM). It also gave an MIC90 [24] of 2 mg/L (≈ 5.47 µM), an MIC90 [25] of 16 mg/L (≈ 43.7 µM) and an MIC90 [39] of 16 mg/L (≈ 43.7 µM). The MIC90 [26] was 16 mg/L (≈ 43.7 µM), the MIC90 [27] was ≤ 0.06 mg/L and the MIC90 [40] was 16 mg/L (≈ 43.7 µM). For the same molecule, the MIC90 [28] was ≤ 0.06 mg/L, the MIC90 [41] was 0.125 mg/L (≈ 0.342 µM) and the MIC90 [29] was 1 mg/L (≈ 2.73 µM). The MIC90 [30] was 1 mg/L (≈ 2.73 µM), the MIC90 [31] was ≤ 0.06 mg/L and the MIC90 [42] was 0.5 mg/L (≈ 1.37 µM). The CC90 [43] was 16 mg/L (≈ 43.7 µM), the Activity [44] was “Active” and the MIC90 [32] was 16 mg/L (≈ 43.7 µM).
